Several values for one entry are separate records, joined by “and”; a condition that tells them apart may be missing. Identical values can stand only once. Activity calls are given as the source filed them.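 Rule for the calls: active = mean inhibition at 10 µM of 50% or more; inactive = mean inhibition at 10 µM below 50%.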
system: Huh-7.5 HCV Rluc replicon, luciferase luminescence, 72 h; assay: inhibition of HCV replicon replication, late-stage follow-up, orthogonal assay for HCV NS3 helicase inhibitor project, cell-based, luminescence, Renilla luciferase replicon (AID 623962); conditions: at 10 µM; hits give high values
Outline: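 Test system – Huh-7.5 human hepatoma cells with HCV replicon–Renilla luciferase fusion · Doses – single dose, 10 µM final, 0.5% DMSO final · Times – 4-5 h attachment, 72 h compound exposure at 37 °C · Signal – Renilla luciferase luminescence of lysed cells · Measure – % replication inhibition versus DMSO-treated cells · Controls – DMSO-only wells as reference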

Row | SMILES | inhibition
1 | Cc1ccc2nc(-c3ccc4nc(-c5ccc(NC(=O)c6ccc(CNC(=O)OCC7c8ccccc8-c8ccccc87)cc6)cc5)sc4c3)sc2c1S(=O)(=O)O | 48% (inactive)
2 | Cc1ccc2nc(-c3ccc(NC(=O)c4ccc(NC(=O)OCC5c6ccccc6-c6ccccc65)cc4)cc3)sc2c1S(=O)(=O)O | 31% (inactive)
3 | Cc1ccc2nc(-c3ccc(N)cc3)sc2c1S(=O)(=O)O | 0% (inactive)
4 | Cc1ccc2nc(-c3ccc4nc(-c5ccc(NC(=O)c6cc(F)ccc6C(F)(F)F)cc5)sc4c3)sc2c1S(=O)(=O)O | 61%
5 | Cc1ccc2nc(-c3ccc4nc(-c5ccc(NC(=O)c6cccc(Cl)c6)cc5)sc4c3)sc2c1S(=O)(=O)O | 54%
6 | Cc1cc2sc(-c3ccc4nc(-c5ccc(N)cc5)sc4c3)nc2cc1S(=O)(=O)O | 28% (inactive)
7 | Cc1ccc2nc(-c3ccc4nc(-c5ccc(NC(=S)Nc6ccccc6)cc5)sc4c3)sc2c1S(=O)(=O)O | 9% (inactive)
8 | CC(=O)Nc1ccc(-c2nc3ccc(-c4nc5ccc(C)c(S(=O)(=O)O)c5s4)cc3s2)cc1 | 26% (inactive)
9 | Cc1ccc(C(=O)Nc2ccc(-c3nc4ccc(-c5nc6ccc(C)c(S(=O)(=O)O)c6s5)cc4s3)cc2)cc1 | 52%
10 | Cc1ccc2nc(-c3ccc4nc(-c5ccc(NC(=O)c6ccc7nc(-c8ccc(N)cc8)sc7c6)cc5)sc4c3)sc2c1S(=O)(=O)O | 37% (inactive)
11 | COc1ccc2sc(NC(=O)c3ccc4ncsc4c3)nc2c1 | 60%
12 | Cc1ccc2nc(-c3ccc4nc(-c5ccc(NC(=O)c6ccc(NC(=O)OCC7c8ccccc8-c8ccccc87)cc6)cc5)sc4c3)sc2c1S(=O)(=O)O | 57%
13 | Cc1ccc2nc(-c3ccc4nc(-c5ccc(NC(=O)c6ccc(Br)cc6)cc5)sc4c3)sc2c1S(=O)(=O)O | 7% (inactive)
14 | Cc1ccc2nc(-c3ccc4nc(-c5ccc(NC(=O)c6ccc(N)cc6)cc5)sc4c3)sc2c1S(=O)(=O)O | 33% (inactive)
15 | CCN(CC)c1ccc(-c2nc3ccc(-c4nc5ccc(C)c(S(=O)(=O)O)c5s4)cc3s2)cc1 | 0% (inactive)
16 | COc1ccc(C(=O)Nc2ccc(-c3nc4ccc(-c5nc6ccc(C)c(S(=O)(=O)O)c6s5)cc4s3)cc2)cc1 | 64%
17 | CCN(CC)c1ccc(-c2nc3ccc(C)c(S(=O)(=O)O)c3s2)cc1 | 0% (inactive)
18 | COc1cccc2c(=O)c3cc(Cl)cc(C(=O)Nc4cc(Cl)ccn4)c3[nH]c12 | 73%
19 | Cc1ccc2nc(-c3ccc4nc(-c5ccc(NC(=O)Nc6ccccc6)cc5)sc4c3)sc2c1S(=O)(=O)O | -18% (inactive)
20 | CN1CCN(Cc2cc(CN3CCN(C)CC3)c(O)c(=O)c(CN3CCN(C)CC3)c2)CC1 | 46% (inactive)
21 | Cc1ccc2nc(-c3ccc4nc(-c5ccc(NC(=O)c6ccc(C(F)(F)F)cc6)cc5)sc4c3)sc2c1S(=O)(=O)O | 44% (inactive)
22 | Cc1ccc2nc(-c3ccc4nc(-c5ccc(NC(=O)Nc6ccc(Cl)cc6)cc5)sc4c3)sc2c1S(=O)(=O)O | 35% (inactive)
23 | CCOc1ccc2c(NNC(=O)c3cnccn3)c3c(nc2c1)CCCC3 | 81%
24 | Cc1ccc2nc(-c3ccc4nc(-c5ccc(NC(=O)c6cccc(C(F)(F)F)c6)cc5)sc4c3)sc2c1S(=O)(=O)O | 41% (inactive)

Row | SMILES | inhibition
25 | Cc1ccc2nc(-c3ccc4nc(-c5ccc(NC(=O)c6cccc7ccccc67)cc5)sc4c3)sc2c1S(=O)(=O)O | -9% (inactive)
26 | Cc1ccc2c(sc(-c3ccc4c(c3)sc(-c3ccc5c(c3)sc(-c3ccc(N(C)C)cc3)[n+]5C)[n+]4C)[n+]2C)c1S(=O)(=O)O (tested in a mixture with another compound) | -16% (inactive)
27 | Cc1ccc2nc(-c3ccc4nc(-c5ccc(NC(=O)c6ccc(C(F)(F)F)c(F)c6)cc5)sc4c3)sc2c1S(=O)(=O)O | 48% (inactive)
28 | Cc1ccc2nc(-c3ccc4nc(-c5ccc(NC(=O)Nc6ccc(C(F)(F)F)cc6)cc5)sc4c3)sc2c1S(=O)(=O)O | 7% (inactive)
29 | Cc1ccc(NC(=O)Nc2ccc(-c3nc4ccc(-c5nc6ccc(C)c(S(=O)(=O)O)c6s5)cc4s3)cc2)cc1 | 43% (inactive)
30 | Cc1ccc2nc(-c3ccc4nc(-c5ccc(NC(=O)c6ccc(C(C)(C)C)cc6)cc5)sc4c3)sc2c1S(=O)(=O)O | 51%
31 | Cc1ccc2nc(-c3ccc4nc(-c5ccc(NC(=O)c6ccccc6C(F)(F)F)cc5)sc4c3)sc2c1S(=O)(=O)O | 0% (inactive)
32 | Cc1ccc2nc(-c3ccc4nc(-c5ccc(NS(=O)(=O)c6ccc(C(F)(F)F)cc6)cc5)sc4c3)sc2c1S(=O)(=O)O | -7% (inactive)
33 | Cc1ccc2nc(-c3ccc(NC(=O)c4ccc(NC(=O)c5ccc(C(F)(F)F)cc5)cc4)cc3)sc2c1S(=O)(=O)O | 4% (inactive)
34 | Cc1ccc2nc(-c3ccc4nc(-c5ccc(NC(=O)c6cccc(C(F)(F)F)c6F)cc5)sc4c3)sc2c1S(=O)(=O)O | 48% (inactive)
35 | Cc1ccc2nc(-c3ccc(NC(=O)c4ccc(C(F)(F)F)cc4)cc3)sc2c1S(=O)(=O)O | 11% (inactive)
36 | Cc1ccc2nc(-c3ccc4nc(-c5ccc6nc(-c7ccc8nc(-c9ccc(N)cc9)sc8c7)sc6c5)sc4c3)sc2c1S(=O)(=O)O | 0% (inactive) and 45% (inactive)
37 | O=C(Nc1nc2ccc(Br)cc2s1)c1ccc2ncsc2c1 | 25% (inactive)
38 | CCOc1ccc2nc(NC(=O)c3ccc4ncsc4c3)sc2c1 | 99%
39 | Cc1ccc2nc(-c3ccc(NC(=O)c4ccc(NC(=S)Nc5ccccc5)cc4)cc3)sc2c1S(=O)(=O)O | -13% (inactive)
40 | Cc1ccc2nc(-c3ccc4nc(-c5ccc(NC(=O)c6ccc(Cl)c(Cl)c6)cc5)sc4c3)sc2c1S(=O)(=O)O | 43% (inactive)
41 | Cc1cc(C(O)(c2ccc(Nc3ccccc3)cc2)c2ccc(Nc3ccc(S(=O)(=O)O)cc3)cc2)ccc1N (stereo unspecified) | 23% (inactive)
42 | Cc1ccc2nc(-c3ccc(NC(=O)c4ccc(NC(=O)c5ccccc5)cc4)cc3)sc2c1S(=O)(=O)O | 19% (inactive)
43 | Cc1ccc2nc(-c3ccc4nc(NC(=O)c5ccc6ncoc6c5)sc4c3)sc2c1 | 90%
44 | Cc1ccc2nc(-c3ccc4nc(-c5ccc(NC(=O)c6c(F)cccc6C(F)(F)F)cc5)sc4c3)sc2c1S(=O)(=O)O | 55%
45 | Cc1ccc2nc(-c3ccc(NC(=O)c4ccc(N)cc4)cc3)sc2c1S(=O)(=O)O | 21% (inactive)
46 | Cc1ccc2nc(-c3ccc(NC(=S)Nc4ccccc4Br)cc3)sc2c1 | 80%
47 | Cc1ccc2nc(-c3ccc4nc(-c5ccc(NC(=O)c6ccc(Cl)cc6)cc5)sc4c3)sc2c1S(=O)(=O)O | 42% (inactive)
48 | Cc1ccc2nc(-c3ccc4nc(-c5ccc(NC(=O)c6cc(C(F)(F)F)ccc6F)cc5)sc4c3)sc2c1S(=O)(=O)O | 39% (inactive)

Row | SMILES | inhibition
49 | O=C(Nc1ccc(-c2nc3ccccc3[nH]2)cc1)c1ccc2ncsc2c1 | -7% (inactive)
50 | Cc1ccc2nc(-c3ccc4nc(-c5ccc(NC(=O)c6ccc7ncoc7c6)cc5)sc4c3)sc2c1S(=O)(=O)O | 15% (inactive)
51 | Cc1ccc2nc(-c3ccc4nc(-c5ccc6nc(-c7ccc(N)cc7)sc6c5)sc4c3)sc2c1S(=O)(=O)O (tested in a mixture with another compound) | 0% (inactive)
52 | Cc1ccc2nc(-c3ccc(NC(=O)c4ccc(NC(=O)c5ccc(NC(=O)OCC6c7ccccc7-c7ccccc76)cc5)cc4)cc3)sc2c1S(=O)(=O)O | -14% (inactive)
53 | Cc1ccc2nc(-c3ccc4nc(-c5ccc(NC(=O)c6ccccc6)cc5)sc4c3)sc2c1S(=O)(=O)O | 45% (inactive)
54 | Cc1ccc2nc(-c3ccc4nc(-c5ccc(NC(=O)c6ccncc6)cc5)sc4c3)sc2c1S(=O)(=O)O | 59%
55 | COc1ccc(NC(=O)Nc2ccc(-c3nc4ccc(-c5nc6ccc(C)c(S(=O)(=O)O)c6s5)cc4s3)cc2)cc1 | 21% (inactive)
56 | Cc1ccc2nc(-c3ccc4nc(-c5ccc(NC(=O)c6ccc7nc(-c8ccc(NC(=O)OCC9c%10ccccc%10-c%10ccccc%109)cc8)sc7c6)cc5)sc4c3)sc2c1S(=O)(=O)O | 42% (inactive) and 44% (inactive)
57 | Cc1ccc2nc(-c3ccc4nc(-c5ccc(NC(=O)c6cc(C(F)(F)F)cc(C(F)(F)F)c6)cc5)sc4c3)sc2c1S(=O)(=O)O | 60%
58 | Cc1ccc2nc(-c3ccc4nc(-c5ccc(NC(=O)c6ccc(F)cc6)cc5)sc4c3)sc2c1S(=O)(=O)O | 50%
59 | Cc1ccc2nc(-c3ccc4nc(-c5ccc(NC(=O)c6cccnc6)cc5)sc4c3)sc2c1S(=O)(=O)O | 51%
60 | COC(=O)c1ccc(C(=O)Nc2ccc(-c3nc4ccc(-c5nc6ccc(C)c(S(=O)(=O)O)c6s5)cc4s3)cc2)cc1 | 40% (inactive)
61 | Cc1ccc2nc(-c3ccc4nc(-c5ccc(NC(=O)Nc6ccc(F)cc6)cc5)sc4c3)sc2c1S(=O)(=O)O | 17% (inactive)
62 | Cc1ccc2nc(-c3ccc(NC(=O)c4ccc(NC(=O)c5ccc(N)cc5)cc4)cc3)sc2c1S(=O)(=O)O | -42% (inactive)
63 | COc1ccc(S(=O)(=O)Nc2ccc(-c3nc4ccc(-c5nc6ccc(C)c(S(=O)(=O)O)c6s5)cc4s3)cc2)cc1 | 44% (inactive)
64 | Cc1ccc2nc(-c3ccc4nc(-c5ccc(NCc6ccccc6)cc5)sc4c3)sc2c1S(=O)(=O)O | -64% (inactive)
65 | CS(=O)(=O)c1ccc2nc(NC(=O)c3ccc4ncsc4c3)sc2c1 | 55%
66 | Cc1ccc2nc(-c3ccc4nc(-c5ccc(N(C)C(=O)c6ccc7ccccc7c6)cc5)sc4c3)sc2c1S(=O)(=O)O | 24% (inactive)
67 | Cc1cc2sc(-c3ccc(N)cc3)nc2cc1S(=O)(=O)O | 0% (inactive)
68 | O=C(CCCCCCC(=O)Nc1ccc(-c2nc3ccccc3[nH]2)cc1)Nc1ccc(-c2nc3ccccc3[nH]2)cc1 | 96%
69 | Cc1ccc2nc(-c3ccc(NC(=O)c4ccc(NS(=O)(=O)c5ccccc5)cc4)cc3)sc2c1S(=O)(=O)O | -73% (inactive)
70 | Cc1ccc2nc(-c3ccc4nc(-c5ccc6nc(-c7ccc(N)cc7)sc6c5)sc4c3)sc2c1S(=O)(=O)O | 59%
71 | Cc1ccc2nc(-c3ccc4nc(-c5ccc(NC(=O)c6cc(F)cc(C(F)(F)F)c6)cc5)sc4c3)sc2c1S(=O)(=O)O | 51%
